The values below come from ChEMBL document CHEMBL1149671, “Enantiopure five-membered cyclicdiamine derivatives as potent and selective inhibitors of factor Xa. Improving in vitro metabolic stability via core modifications” (Bioorg Med Chem Lett, 2007).

Series [1] can be described thus: Inhibition of human chymotrypsin.
The target in series [2] is Plasminogen (Homo sapiens, UniProt P00747). Nature of the series: Inhibition of human Plasmin.
In series [3] the target is Urokinase-type plasminogen activator (Homo sapiens, UniProt P00749). Description: Inhibition of human urokinase.
The target in series [4] is Tissue-type plasminogen activator (Homo sapiens, UniProt P00750). Description: Inhibition of human tissue plasminogen activator.
A short description of series [5]: Metabolic stability in human liver microsomes after 10 mins. Conditions: read-out: Stability. Type of series: ADME, Microsome. The essentials: (§1)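 Human liver microsomes, 10-min incubation. Metabolic stability given as % compound remaining. Microsomal intrinsic clearance rate (nmol/min/mg) is based on the % remaining after 10 min.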
Background: Liver microsomes are vesicles of endoplasmic reticulum, rich in cytochrome P450 enzymes.

Series [6] deals with T1, Coagulation factor VII (Homo sapiens, UniProt P08709).
T1 sequence (P08709 whole entry): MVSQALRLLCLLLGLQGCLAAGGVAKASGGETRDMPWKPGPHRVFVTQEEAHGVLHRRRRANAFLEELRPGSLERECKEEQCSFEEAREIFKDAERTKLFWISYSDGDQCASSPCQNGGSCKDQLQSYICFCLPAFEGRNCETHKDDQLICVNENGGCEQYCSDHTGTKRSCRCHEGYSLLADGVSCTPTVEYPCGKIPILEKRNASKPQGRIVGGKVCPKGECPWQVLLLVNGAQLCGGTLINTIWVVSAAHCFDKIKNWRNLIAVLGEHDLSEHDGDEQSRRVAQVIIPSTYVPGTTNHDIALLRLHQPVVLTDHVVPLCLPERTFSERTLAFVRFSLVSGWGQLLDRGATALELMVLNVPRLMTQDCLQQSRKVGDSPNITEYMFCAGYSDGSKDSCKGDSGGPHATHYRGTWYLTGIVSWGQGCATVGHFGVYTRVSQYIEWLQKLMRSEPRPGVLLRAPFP
Description: Inhibition of human factor 7a.

The target in series [7] is Vitamin K-dependent protein C (Homo sapiens, UniProt P04070). Nature of the series: Inhibition of human activated protein C.
In series [8] the target is T2, Coagulation factor X (Homo sapiens, UniProt P00742). Description: Inhibition of human factor 10a.
For series [9], the target named is Trypsin (Homo sapiens, UniProt P07477+P07478+P35030). Nature of the series: Inhibition of human trypsin. Type of series: protein assay.
Series [10] deals with Plasma kallikrein (Homo sapiens, UniProt P03952). Nature of the series: Inhibition of human plasma kallikrein. Type of series: cell-free.
The subject of series [11] is Liver microsomes. Nature of the series: Metabolic stability in human liver microsomes assessed as microsomal intrinsic clearance rate. Type of series: ADME, Microsome. In short, it runs like this:
as §1

Series [12] concerns the target Coagulation factor XI (Homo sapiens, UniProt P03951). Nature of the series: Inhibition of human factor 11a.
Series [13] can be described thus: Bioavailability in dog at 0.2 mg/kg, po. Type of series: ADME, organism-based, Canis lupus familiaris. Conditions: in vivo. In short, it runs like this:
(§2)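 Dogs. Intravenous dose 0.5 mg/kg, used for clearance (L/kg/h), steady-state volume of distribution (L/kg) and iv half-life.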

The nature of series [14]: Cytotoxicity against HEK cells. Type of series: cell-based. Conditions: Homo sapiens, HEK293.
Series [15] can be described thus: Volume of distribution at steady state in dog at 0.5 mg/kg, iv. Type of series: ADME, organism-based, Canis lupus familiaris. Details: dose 0.5 mg/kg, route intravenous. Conditions: in vivo, read-out: Vdss. The essentials: as §2
Series [16] can be described thus: Clearance in dog at 0.5 mg/kg, iv. Type of series: ADME, organism-based, Canis lupus familiaris. Details: dose 0.5 mg/kg, route intravenous. The settings on record: in vivo. The essentials:
as §2

Series [17] can be described thus: Half life in dog at 0.5 mg/kg, iv. Type of series: ADME, organism-based, Canis lupus familiaris. Also noted: dose 0.5 mg/kg, route intravenous. Conditions: in vivo. The essentials:
as §2

The nature of series [18]: Permeability across Caco-2 cells. Type of series: ADME, cell-based. The settings on record: human, read-out: permeability. Background: Passage across Caco-2 layers is used to estimate intestinal permeability.
Series [19] in a line: Half life in dog at 0.2 mg/kg, po. Type of series: ADME, organism-based, Canis lupus familiaris. Also noted: dose 0.2 mg/kg, route oral. The settings on record: in vivo.
Series [20] concerns the target Prothrombin (Homo sapiens, UniProt P00734). Nature of the series: Inhibition of human thrombin.
Series [21] addresses T2, Coagulation factor X. Description: Inhibition of human factor 10a in presence of tripeptide substrate at 25 degC.
Series [22] deals with T2, Coagulation factor X. Description: Inhibition of human factor 10a in presence of tripeptide substrate at 37 degC.
In series [23] the target is T2, Coagulation factor X. Description: Inhibition of human factor 10a in presence of saturating prothrombin at 37 degC. In short, it runs like this: (§3)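 Purified human factor Xa. […] Prothrombinase-type inhibition measured with prothrombin as substrate at 25 °C, and with saturating prothrombin at 37 °C. Values are averages of at least 2 determinations.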
Series [24] concerns the target T2, Coagulation factor X. Description: Inhibition of human factor 10a in presence of prothrombin at 25 degC. The essentials:
as §3

Sequence of Plasminogen (P00747 97-580 limits assumed): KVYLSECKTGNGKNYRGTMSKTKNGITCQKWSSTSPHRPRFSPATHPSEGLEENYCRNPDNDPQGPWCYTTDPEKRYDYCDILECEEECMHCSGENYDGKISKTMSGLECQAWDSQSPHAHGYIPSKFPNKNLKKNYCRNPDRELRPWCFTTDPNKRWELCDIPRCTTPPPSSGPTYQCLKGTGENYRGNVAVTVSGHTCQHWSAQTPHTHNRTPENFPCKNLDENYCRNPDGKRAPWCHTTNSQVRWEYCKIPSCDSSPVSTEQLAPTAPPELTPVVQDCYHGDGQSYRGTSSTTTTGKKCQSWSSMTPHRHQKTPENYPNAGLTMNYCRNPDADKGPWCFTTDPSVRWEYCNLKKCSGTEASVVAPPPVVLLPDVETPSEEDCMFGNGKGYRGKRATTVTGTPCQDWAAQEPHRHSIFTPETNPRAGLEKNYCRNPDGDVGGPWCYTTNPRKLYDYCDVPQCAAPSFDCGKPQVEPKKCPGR
Sequence of Plasminogen (P00747 581-810 limits assumed): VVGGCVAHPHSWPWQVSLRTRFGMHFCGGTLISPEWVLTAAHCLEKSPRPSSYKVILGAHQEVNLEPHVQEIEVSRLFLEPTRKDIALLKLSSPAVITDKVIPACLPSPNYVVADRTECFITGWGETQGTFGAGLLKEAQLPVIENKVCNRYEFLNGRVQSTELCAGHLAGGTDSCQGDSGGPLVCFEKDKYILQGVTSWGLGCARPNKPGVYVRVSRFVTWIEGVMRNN
Sequence of Tissue-type plasminogen activator (P00750 whole entry): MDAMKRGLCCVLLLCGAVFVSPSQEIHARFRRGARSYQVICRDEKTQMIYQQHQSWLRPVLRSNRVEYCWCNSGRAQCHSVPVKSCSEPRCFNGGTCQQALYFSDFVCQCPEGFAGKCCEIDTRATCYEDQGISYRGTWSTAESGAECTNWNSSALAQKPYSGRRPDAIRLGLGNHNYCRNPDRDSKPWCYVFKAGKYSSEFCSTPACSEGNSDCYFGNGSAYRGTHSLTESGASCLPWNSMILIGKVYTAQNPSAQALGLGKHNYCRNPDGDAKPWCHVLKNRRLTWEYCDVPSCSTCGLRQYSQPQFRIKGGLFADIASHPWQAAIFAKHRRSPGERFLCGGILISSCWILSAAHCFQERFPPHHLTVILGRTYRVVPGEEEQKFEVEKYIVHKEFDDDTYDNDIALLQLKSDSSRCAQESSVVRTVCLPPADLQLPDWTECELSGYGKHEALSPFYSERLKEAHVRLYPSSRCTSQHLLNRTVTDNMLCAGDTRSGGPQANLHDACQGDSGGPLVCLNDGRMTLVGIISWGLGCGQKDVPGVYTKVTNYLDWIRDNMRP
Sequence of Plasma kallikrein (P03952 20-390 limits assumed): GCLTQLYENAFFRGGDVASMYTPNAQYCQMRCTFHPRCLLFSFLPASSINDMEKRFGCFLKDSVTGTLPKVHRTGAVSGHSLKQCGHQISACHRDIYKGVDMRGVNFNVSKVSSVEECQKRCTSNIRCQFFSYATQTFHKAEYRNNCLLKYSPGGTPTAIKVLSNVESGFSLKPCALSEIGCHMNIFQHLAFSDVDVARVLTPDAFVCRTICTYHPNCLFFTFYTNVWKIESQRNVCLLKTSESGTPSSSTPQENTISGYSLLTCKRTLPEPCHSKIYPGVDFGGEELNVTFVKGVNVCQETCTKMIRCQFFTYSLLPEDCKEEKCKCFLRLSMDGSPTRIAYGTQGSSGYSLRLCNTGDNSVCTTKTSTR
Sequence of Plasma kallikrein (P03952 391-638 limits assumed): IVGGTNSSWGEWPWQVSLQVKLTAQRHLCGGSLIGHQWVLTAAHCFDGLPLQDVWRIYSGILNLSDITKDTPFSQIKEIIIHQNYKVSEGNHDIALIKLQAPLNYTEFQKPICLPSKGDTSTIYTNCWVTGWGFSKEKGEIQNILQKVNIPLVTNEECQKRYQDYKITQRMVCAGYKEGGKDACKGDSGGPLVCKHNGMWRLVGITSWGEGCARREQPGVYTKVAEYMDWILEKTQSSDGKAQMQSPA
T2 sequence (P00742 41-179 limits assumed): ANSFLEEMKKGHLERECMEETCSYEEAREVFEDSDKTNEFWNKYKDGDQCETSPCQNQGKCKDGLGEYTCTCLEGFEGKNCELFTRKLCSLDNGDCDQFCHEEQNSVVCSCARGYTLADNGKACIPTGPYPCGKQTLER
T2 sequence (P00742 235-488 limits assumed): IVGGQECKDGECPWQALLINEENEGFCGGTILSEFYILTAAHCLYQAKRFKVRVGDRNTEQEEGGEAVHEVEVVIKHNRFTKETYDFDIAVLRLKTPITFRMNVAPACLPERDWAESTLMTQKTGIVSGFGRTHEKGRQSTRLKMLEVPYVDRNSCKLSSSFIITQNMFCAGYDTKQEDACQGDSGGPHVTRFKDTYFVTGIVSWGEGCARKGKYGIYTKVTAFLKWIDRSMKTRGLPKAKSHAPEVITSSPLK
Sequence of Vitamin K-dependent protein C (P04070 43-197 limits assumed): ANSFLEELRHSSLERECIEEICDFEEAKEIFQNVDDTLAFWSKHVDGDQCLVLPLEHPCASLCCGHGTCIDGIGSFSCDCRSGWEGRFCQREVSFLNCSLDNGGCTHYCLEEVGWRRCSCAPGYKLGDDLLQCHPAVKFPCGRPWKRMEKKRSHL
Sequence of Vitamin K-dependent protein C (P04070 212-461 limits assumed): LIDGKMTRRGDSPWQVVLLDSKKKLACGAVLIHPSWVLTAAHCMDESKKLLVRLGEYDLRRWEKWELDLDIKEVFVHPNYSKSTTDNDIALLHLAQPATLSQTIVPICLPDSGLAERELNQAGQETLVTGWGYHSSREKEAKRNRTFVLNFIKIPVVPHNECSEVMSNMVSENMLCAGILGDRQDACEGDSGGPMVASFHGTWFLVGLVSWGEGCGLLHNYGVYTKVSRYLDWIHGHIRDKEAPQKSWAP
Sequence of Coagulation factor XI (P03951 19-387 limits assumed): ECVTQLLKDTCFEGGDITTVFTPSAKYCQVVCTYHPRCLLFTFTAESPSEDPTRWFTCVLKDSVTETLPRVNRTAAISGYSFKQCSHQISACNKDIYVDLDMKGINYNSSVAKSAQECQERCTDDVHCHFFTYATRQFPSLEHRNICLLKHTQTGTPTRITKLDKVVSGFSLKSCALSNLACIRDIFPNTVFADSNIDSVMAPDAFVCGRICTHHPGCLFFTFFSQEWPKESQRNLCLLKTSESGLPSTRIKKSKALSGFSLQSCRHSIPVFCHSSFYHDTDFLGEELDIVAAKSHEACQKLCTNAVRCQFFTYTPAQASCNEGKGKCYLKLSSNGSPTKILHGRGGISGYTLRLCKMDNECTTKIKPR
Sequence of Coagulation factor XI (P03951 388-625 limits assumed): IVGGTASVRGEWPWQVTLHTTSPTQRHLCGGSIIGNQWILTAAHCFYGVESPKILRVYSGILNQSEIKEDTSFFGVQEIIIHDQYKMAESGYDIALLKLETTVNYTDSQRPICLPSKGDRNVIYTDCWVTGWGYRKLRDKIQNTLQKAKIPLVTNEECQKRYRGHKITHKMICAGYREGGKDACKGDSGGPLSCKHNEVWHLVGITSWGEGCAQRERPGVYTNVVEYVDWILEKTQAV

For the compound `O=C(N[C@H]1C[C@H](CO)C[C@H]1NC(=O)c1ccc(Cl)s1)c1ccc(-n2ccccc2=O)cc1`, the Ki (usually a measure of affinity in units of concentration, obtained from inhibition or displacement) in series [1] was more than 20 µM; in series [2] it was more than 22 µM; in series [3], more than 14 µM; in [4], more than 21 µM; in [6], more than 11 µM; in [7] it was more than 21 µM. In addition, the Ki in series [8] was 0.00056 µM; in series [9] it was more than 5 µM; in series [10] it was more than 10.8 µM. In [5], the remaining at 10 min came to 100%.

Regarding `CC(=O)N1C[C@H](NC(=O)c2ccc(-n3ccccc3=O)cc2)[C@H](NC(=O)c2ccc(Cl)s2)C1`, the Ki in series [1] is more than 20 µM; in [2], more than 22 µM; in series [3], more than 14 µM; in series [4] it was more than 21 µM; in series [6], more than 11 µM; in [7], more than 21 µM. The Ki in series [12] is 10.2 µM; in series [8] it was 0.00058 µM; in series [9], more than 5 µM; in series [20], 5.44 µM; in series [10] it was more than 6 µM. Further, the CL in [11] amounted to 0 nmol/mg/min. Moreover, the bioavailability (in general, dose-corrected exposure relative to a reference, in per cent) in series [13] is 5%. Moreover, the IC50 (usually the concentration needed to halve the response being measured) in series [14] is more than 100 µM. Further, the Vd in [15] is 2.4 L/kg. Moreover, the clearance in series [16] is 30 mL/min/kg. In addition, the half-life in series [17] and in series [19] was 0.8 h each time. The Papp in [18] is less than 1.5 ×10⁻⁶ cm/s.

On to `O=C(N[C@H]1c2ccccc2C[C@H]1NC(=O)c1ccc(Cl)s1)c1ccc(-n2ccccc2=O)cc1`, for which the remaining at 10 min in series [5] came to 32%. For the same compound, the affinity in [8], expressed as Ki, was 0.00027 µM.

Turning to `O=C(N[C@H]1CCC[C@H]1NC(=O)c1ccc(Cl)s1)c1ccc(-n2ccccc2=O)cc1`, the clearance in series [11] is 0.063 nmol/min/mg; in series [16], 11.7 mL/min/kg. Further, the remaining at 10 min in series [5] worked out at 79%. This compound also registered a bioavailability in series [13] of 60%. In addition, in [15], the Vd turned out to be 0.8 L/kg. The half-life in series [17] and in [19] was 0.7 h in each case. Moreover, in [18], the Papp stood at 9.2 ×10⁻⁶ cm/s.

For the compound `CCS(=O)(=O)N1C[C@H](NC(=O)c2ccc(-n3ccccc3=O)cc2)[C@H](NC(=O)c2ccc(Cl)s2)C1`, the Ki in [1] was more than 20 µM; in series [2], more than 22 µM; in series [3], more than 14 µM; in series [4], more than 21 µM; in [6] it was more than 11 µM; in series [7], more than 21 µM. Moreover, the Ki in series [12] is 6.68 µM; in [8] it was 0.00064 µM; in [9], more than 5 µM; in series [20], 3.95 µM; in series [10], more than 10.8 µM. The CL in series [11] is on record as 0 nmol/mg/min. The compound also showed a bioavailability in series [13] of 16%. The compound also showed an IC50 in series [14] of more than 100 µM. Also, in series [15], the Vd was determined as 1.1 L/kg. In series [16], the clearance is 25 mL/min/kg. Moreover, the figures for the half-life in series [17] and in series [19] were 0.7 h and 1.3 h, respectively. The Papp in series [18] is less than 1.5 ×10⁻⁶ cm/s.

`O=C(N[C@H]1C[C@H](C(=O)O)C[C@H]1NC(=O)c1ccc(Cl)s1)c1ccc(-n2ccccc2=O)cc1`: the inhibition constant (Ki) is more than 20 µM in series [1]; more than 22 µM in series [2]; more than 14 µM in series [3]; more than 21 µM in [4]; more than 11 µM in series [6]; more than 21 µM in [7]. For the same compound, the inhibitory constant (Ki) is more than 11 µM in series [12]; 0.0019 µM in [8]; more than 5 µM in series [9]; more than 12 µM in [20]; more than 6 µM in [10].

With `CCOC(=O)N1C[C@H](NC(=O)c2ccc(-n3ccccc3=O)cc2)[C@H](NC(=O)c2ccc(Cl)s2)C1`, the Ki is more than 20 µM in series [1]; 0.00073 µM in series [21]; more than 22 µM in series [2]; more than 14 µM in [3]; more than 21 µM in series [4]; more than 11 µM in series [6]. Besides, the Ki in series [7] was more than 21 µM; in series [12], 7.38 µM; in [22], 0.0026 µM; in series [8], 0.0005 µM; in series [9], more than 5 µM; in series [20] it was 4.02 µM. Also, the Ki in series [10] was more than 6 µM; in series [23], 0.03 µM; in [24] it was 0.0075 µM. In addition, the CL in series [11] was determined as 0 nmol/mg/min. In [13], this compound gave a bioavailability of 25%. Besides, the IC50 in series [14] is more than 100 µM. The Vd in [15] was determined as 2.4 L/kg. For the same compound, the clearance in series [16] is 43.3 mL/min/kg. In addition, the values for the half-life in series [17] and in [19] were 1.4 h and 2.7 h, respectively. Further, the Papp in series [18] turned out to be 2.5 ×10⁻⁶ cm/s.

For the compound `O=C(N[C@H]1COC[C@H]1NC(=O)c1ccc(Cl)s1)c1ccc(-n2ccccc2=O)cc1`, the Ki was more than 20 µM in series [1]; more than 22 µM in [2]; more than 14 µM in series [3]; more than 21 µM in series [4]; more than 11 µM in series [6]; more than 21 µM in series [7]. Further, the Ki is more than 11 µM in series [12], 0.0026 µM in [8], more than 5 µM in series [9] and more than 12 µM in series [20]. Also, the CL in [11] stood at 0.031 nmol/mg/min. Also, in series [13], the bioavailability turned out to be 97%. Also, the Vd in series [15] was determined as 1 L/kg. Besides, in series [16], the clearance was 26.7 mL/min/kg. For the same compound, the half-life in series [17] and in [19] was 1.2 h each time.
